Measured values as given in ChEMBL document CHEMBL1157291, “Discovery of bacterial fatty acid synthase inhibitors from a Phoma species as antimicrobial agents using a new antisense-based strategy” (J Nat Prod, 2006).
Values after ≈ are worked out from the molar mass of the structure shown.

Legend:
[1] = Inhibition of Staphylococcus aureus FAS2
Method in brief: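 Partially purified S. aureus protein containing all FAS enzymes (1.26 µg) was preincubated 20 min at room temperature with serial dilutions of compound. Reactions were started with [2-14C]malonyl-CoA (4 µM final), run 90 min at 37 °C, stopped with perchloric acid, and read by scintillation in phospholipid-coated flash plates. IC50 was determined.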

Staphylococcus aureus [2] = assay: Antimicrobial activity against Staphylococcus aureus RN450 transfected with plasmid SI-1941 bearing antisense to FabF assessed as drug level at which a zone formation after 18 hrs; format: functional
Method in brief: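 Agar two-plate differential sensitivity assay: S. aureus RN450 carrying fabF antisense plasmid, with a vector-only control strain. Overnight LB cultures with 34 µg/mL chloramphenicol at 37 °C were inoculated 1:1000 (of OD 3.0) into LB agar with 0.2% glucose and 15 µg/mL chloramphenicol, plus 50 mM xylose for the antisense strain only. Samples were added to wells and incubated 18 h at 37 °C. MDC is the lowest 2-fold dilution giving a zone in the sensitive strain with a 5 mm zone differential over the control strain.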

Staphylococcus aureus [3] = assay: Antimicrobial activity against Staphylococcus aureus MB2865 after 20 hrs; format: functional
Method in brief: (§1)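 MIC determination: cells inoculated at 10^5 CFU/mL, incubated at 37 °C for 20 h with 2-fold serial dilutions of compound in growth medium; MIC taken as lowest concentration inhibiting growth.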

Enterococcus faecium = assay: Antimicrobial activity against vancomycin-resistant Enterococcus faecium CL5791 after 20 hrs; format: functional; method in brief: as §1
Escherichia coli [4] = assay: Antimicrobial activity against wild type Escherichia coli after 20 hrs; format: functional
Method in brief: (§2)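 Broth MIC: cells at 10^5 CFU/mL were incubated at 37 °C for 20 h with 2-fold serial dilutions of compound in growth medium. The MIC was taken as the lowest concentration inhibiting growth.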

Enterococcus faecalis = assay: Antimicrobial activity against vancomycin-sensitive Enterococcus faecalis CL8516 after 20 hrs; format: functional; method in brief: as §2
Escherichia coli [5] = assay: Antimicrobial activity against envA transfected Escherichia coli after 20 hrs; format: functional; method in brief: as §2
Staphylococcus aureus [6] = assay: Antimicrobial activity against methicillin-resistant Staphylococcus aureus COL after 20 hrs; format: functional; method in brief: as §1

Structure (SMILES) | IC50 [1] [µg/mL] | Activity (Staphylococcus aureus [2]) [µg/mL] | MIC (Staphylococcus aureus [3]) [µg/mL] | MIC (Enterococcus faecium) [µg/mL] | MIC (Escherichia coli [4]) [µg/mL] | MIC (Enterococcus faecalis) [µg/mL] | MIC (Escherichia coli [5]) [µg/mL] | MIC (Staphylococcus aureus [6]) [µg/mL]
C/C=C/C/C=C/CCC(=O)[C@H]1O[C@H]1C(N)=O [CERULENIN] | 1.5 (≈ 6.72 µM) | 32 | 64 (≈ 287 µM) |  |  |  |  | 
CCC(O)C#CC#CC=C=CCCCCC(=O)O (configuration not stated) [PHOMALLENIC ACID A] | 22 (≈ 89.3 µM) | 0.63 | 250 (≈ 1010 µM) | > 250 | > 250 | > 250 | 31.3 (≈ 127 µM) | 250 (≈ 1010 µM)
CCCC#CC#CC=C=CCCCCCCC(=O)O [PHOMALLENIC ACID B] | 3.4 (≈ 13.2 µM) | 0.31 | 7.8 (≈ 30.2 µM) | > 100 | > 100 | > 100 | 25 (≈ 96.8 µM) | 12.5 (≈ 48.4 µM)
CCCC#CC#CC=C=CCCCCCCCC(=O)O [PHOMALLENIC ACID C] | 0.77 (≈ 2.83 µM) | 0.15 | 3.9 (≈ 14.3 µM) | > 100 | > 100 | > 100 | 12.5 (≈ 45.9 µM) | 3.9 (≈ 14.3 µM)
C=C/C(C)=C/[C@@]1(C)SC(=O)C(C)=C1O [THIOLACTOMYCIN] |  |  |  | > 250 | > 250 | > 250 | > 250 | 64 (≈ 304 µM)
